{
  "source": "ChEMBL document CHEMBL1125380",
  "about": "“Synthesis, cardiac electrophysiology, and beta-blocking activity of novel arylpiperazines with potential as class II/III antiarrhythmic agents” (J Med Chem, 1992)",
  "key": {"[1]": {"target": "Beta-2 adrenergic receptor (Canis lupus familiaris, UniProt P54833)", "sequence (P54833 whole entry)": "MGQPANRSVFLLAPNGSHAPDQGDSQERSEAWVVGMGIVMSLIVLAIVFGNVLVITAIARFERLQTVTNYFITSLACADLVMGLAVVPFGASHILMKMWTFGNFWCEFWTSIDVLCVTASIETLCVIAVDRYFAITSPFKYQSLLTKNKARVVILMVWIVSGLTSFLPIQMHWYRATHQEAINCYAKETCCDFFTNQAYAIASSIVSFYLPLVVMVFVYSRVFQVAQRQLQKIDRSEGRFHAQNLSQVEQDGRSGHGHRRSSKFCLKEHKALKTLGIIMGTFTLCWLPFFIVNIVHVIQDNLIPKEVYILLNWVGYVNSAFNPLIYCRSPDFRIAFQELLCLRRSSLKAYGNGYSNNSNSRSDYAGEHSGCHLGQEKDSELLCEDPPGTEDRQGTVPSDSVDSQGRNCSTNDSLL", "format": "cell membranes"}, "Canis familiaris [2]": {"species_on_record": "Canis familiaris", "experiment": "Concentration necessary to prolong APD at 95% repolarization by 20% from control; Not Reached at 30 uM", "format": "functional", "conditions": "Canis lupus familiaris", "how_it_was_run": "(§1)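 Concentration giving a 20% prolongation of action potential duration at 95% repolarization versus control, with Vmax monitored as a class I index. Values are the log mean of n experiments with range; concentrations went up to 30 µM.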"}, "Canis familiaris [3]": {"species_on_record": "Canis familiaris", "experiment": "Concentration necessary to prolong APD at 95% repolarization by 20% from control.", "format": "functional, Canis lupus familiaris", "how_it_was_run": "as §1"}, "Canis familiaris [4]": {"test_system": "Canis familiaris", "experiment": "number of effected animals / number of tested animals at 3 mg/kg in a halothane / epinephrine model", "format": "functional, Canis lupus familiaris", "how_it_was_run": "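Halothane-anesthetized dogs received compound as a 10-min iv infusion at 3 mg/kg. Thirty minutes later, epinephrine was infused at 1.5 µg/kg per min for 15 min. Protection meant no SVT/VF during the whole epinephrine infusion; reported as protected/tested.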"}, "Canis familiaris [5]": {"species_on_record": "Canis familiaris", "experiment": "Compound was evaluated for Total peripheral resistance in dog", "format": "functional, Canis lupus familiaris", "how_it_was_run": "(§2)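 Pentobarbital-anesthetized mongrel dogs (n = 4) received a 10 mg/kg iv dose over 5 min. Haemodynamic parameters were recorded 15 min after dosing, as change from pre-dose.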"}, "Canis familiaris [6]": {"species_on_record": "Canis familiaris", "experiment": "Compound was evaluated for change in Heart rate in dog", "format": "functional, Canis lupus familiaris", "how_it_was_run": "as §2"}, "Canis familiaris [7]": {"species_on_record": "Canis familiaris", "experiment": "Compound was evaluated for Mean arterial pressure in dog", "format": "functional, Canis lupus familiaris, Artery", "how_it_was_run": "as §2"}, "Canis familiaris [8]": {"species_on_record": "Canis familiaris", "experiment": "Compound was evaluated for Cardiac output in dog", "format": "functional, Canis lupus familiaris", "how_it_was_run": "as §2"}, "Canis familiaris [9]": {"species_on_record": "Canis familiaris", "experiment": "Peak range of change in left ventricular pressure in dog", "format": "functional, Canis lupus familiaris, Heart left ventricle", "how_it_was_run": "as §2"}, "Canis familiaris [10]": {"species_on_record": "Canis familiaris", "experiment": "Number of active animals / number of tested animals in programmed electrical stimulation model (PES)", "format": "functional, Canis lupus familiaris", "how_it_was_run": "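Conscious dogs studied by programmed electrical stimulation 3-8 days after occlusion/reperfusion infarction. Two control SVT/VF inductions were made first, with VF ended by DC countershock and SVT by burst pacing. Reinduction was tried after iv compound; an animal counted as protected if SVT/VF could not be induced.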"}},
  "note": "Calls of active or inactive are those of the source. The rule behind the calls is not given here.",
  "data": [
    {"smiles": "O=C(NCC1CN(c2ccccc2)CCN1)c1ccccc1", "note": "(configuration not stated)", "values": [
      {"measurement": "IC50", "setting": "[1]", "value": 6.2, "unit": "µM"},
      {"measurement": "C20 APD95", "setting": "Canis familiaris [2]", "value": "inactive"}
    ]},
    {"smiles": "COc1cccc(N2CCNC(CNC(=O)c3ccc(NS(C)(=O)=O)cc3)C2)c1", "note": "(configuration not stated)", "values": [
      {"measurement": "C20 APD95", "setting": "Canis familiaris [3]", "value": 2.5, "unit": "µM"},
      {"measurement": "IC50", "setting": "[1]", "value": 3.5, "unit": "µM"}
    ]},
    {"smiles": "Cc1ccc(N2CCNCC2)cc1", "values": [
      {"measurement": "IC50", "setting": "[1]", "value": "> 100", "unit": "µM"}
    ]},
    {"smiles": "CS(=O)(=O)Nc1ccc(NC(=O)C2CN(c3ccccc3)CCN2)cc1", "note": "(configuration not stated)", "values": [
      {"measurement": "C20 APD95", "setting": "Canis familiaris [3]", "value": 21, "unit": "µM"},
      {"measurement": "IC50", "setting": "[1]", "value": "> 100", "unit": "µM"}
    ]},
    {"smiles": "c1ccc(N2CCNCC2)cc1", "note": "[PHENYLPIPERAZINE]", "values": [
      {"measurement": "IC50", "setting": "[1]", "value": "> 100", "unit": "µM"}
    ]},
    {"smiles": "CS(=O)(=O)Nc1ccc(C(=O)NCC2CN(c3cccc(Cl)c3)CCN2)cc1", "note": "(configuration not stated)", "values": [
      {"measurement": "C20 APD95", "setting": "Canis familiaris [3]", "value": 0.8, "unit": "µM"},
      {"measurement": "IC50", "setting": "[1]", "value": 3.8, "unit": "µM"}
    ]},
    {"smiles": "CS(=O)(=O)Nc1ccc(CNCC2CN(c3ccccc3)CCN2)cc1", "note": "(configuration not stated)", "values": [
      {"measurement": "C20 APD95", "setting": "Canis familiaris [3]", "value": 0.4, "unit": "µM"},
      {"measurement": "IC50", "setting": "[1]", "value": 4.6, "unit": "µM"}
    ]},
    {"smiles": "Cc1cccc(N2CCNCC2)c1", "values": [
      {"measurement": "IC50", "setting": "[1]", "value": 40, "unit": "µM"}
    ]},
    {"smiles": "Clc1cccc(N2CCNCC2)c1", "note": "[CHLOROPHENYLPIPERAZINE]", "values": [
      {"measurement": "IC50", "setting": "[1]", "value": 18, "unit": "µM"}
    ]},
    {"smiles": "CS(=O)(=O)Nc1ccc(C(=O)NCC2CNCCN2c2ccccc2)cc1", "note": "(configuration not stated)", "values": [
      {"measurement": "C20 APD95", "setting": "Canis familiaris [3]", "value": 3.2, "unit": "µM"},
      {"measurement": "IC50", "setting": "[1]", "value": 31, "unit": "µM"}
    ]},
    {"smiles": "O=C(NCC1CN(c2ccccc2)CCN1)c1ccc(-n2ccnc2)cc1", "note": "(configuration not stated)", "values": [
      {"measurement": "C20 APD95", "setting": "Canis familiaris [3]", "value": 0.9, "unit": "µM"},
      {"measurement": "IC50", "setting": "[1]", "value": 4.3, "unit": "µM"}
    ]},
    {"smiles": "Clc1ccccc1N1CCNCC1", "values": [
      {"measurement": "IC50", "setting": "[1]", "value": 16, "unit": "µM"}
    ]},
    {"smiles": "CC(C)NCC(O)c1ccc(NS(C)(=O)=O)cc1", "note": "(configuration not stated) [SOTALOL]", "values": [
      {"measurement": "C20 APD95", "setting": "Canis familiaris [3]", "value": 18, "unit": "µM"},
      {"measurement": "No. effective", "setting": "Canis familiaris [4]", "value": 6},
      {"measurement": "TPR", "setting": "Canis familiaris [5]", "value": 41},
      {"measurement": "HR", "setting": "Canis familiaris [6]", "value": -39},
      {"measurement": "MAP", "setting": "Canis familiaris [7]", "value": -26},
      {"measurement": "Cardiac output", "setting": "Canis familiaris [8]", "value": -44},
      {"measurement": "LV", "setting": "Canis familiaris [9]", "value": -33},
      {"measurement": "No. active", "setting": "Canis familiaris [10]", "value": 7}
    ]},
    {"smiles": "Clc1ccc(N2CCNCC2)cc1", "values": [
      {"measurement": "IC50", "setting": "[1]", "value": 70, "unit": "µM"}
    ]},
    {"smiles": "COc1ccccc1N1CCNCC1", "values": [
      {"measurement": "IC50", "setting": "[1]", "value": 34, "unit": "µM"}
    ]},
    {"smiles": "CC(=O)c1ccc(N2CCNCC2)cc1", "values": [
      {"measurement": "IC50", "setting": "[1]", "value": "> 100", "unit": "µM"}
    ]},
    {"smiles": "COc1ccc(N2CCNCC2)cc1", "values": [
      {"measurement": "IC50", "setting": "[1]", "value": "> 100", "unit": "µM"}
    ]},
    {"smiles": "CS(=O)(=O)Nc1ccc(NCC2CN(c3ccccc3)CCN2)cc1", "note": "(configuration not stated)", "values": [
      {"measurement": "C20 APD95", "setting": "Canis familiaris [3]", "value": 2, "unit": "µM"},
      {"measurement": "IC50", "setting": "[1]", "value": 1, "unit": "µM"}
    ]},
    {"smiles": "Cc1ccccc1N1CCNCC1", "values": [
      {"measurement": "IC50", "setting": "[1]", "value": 29, "unit": "µM"}
    ]},
    {"smiles": "CS(=O)(=O)Nc1ccc(NCC2CNCCN2c2ccccc2)cc1", "note": "(configuration not stated)", "values": [
      {"measurement": "C20 APD95", "setting": "Canis familiaris [3]", "value": 9.2, "unit": "µM"},
      {"measurement": "IC50", "setting": "[1]", "value": 42, "unit": "µM"}
    ]},
    {"smiles": "COc1ccccc1N1CCNC(CNC(=O)c2ccc(NS(C)(=O)=O)cc2)C1", "note": "(configuration not stated)", "values": [
      {"measurement": "C20 APD95", "setting": "Canis familiaris [3]", "value": 18, "unit": "µM"},
      {"measurement": "IC50", "setting": "[1]", "value": 0.63, "unit": "µM"}
    ]},
    {"smiles": "COc1cccc(N2CCNCC2)c1", "values": [
      {"measurement": "IC50", "setting": "[1]", "value": 29, "unit": "µM"}
    ]},
    {"smiles": "CS(=O)(=O)Nc1ccc(OCC2CN(c3ccccc3)CCN2)cc1", "note": "(configuration not stated)", "values": [
      {"measurement": "C20 APD95", "setting": "Canis familiaris [3]", "value": 1, "unit": "µM"},
      {"measurement": "IC50", "setting": "[1]", "value": 4.5, "unit": "µM"}
    ]},
    {"smiles": "CS(=O)(=O)Nc1ccc(C(=O)NCC2CN(c3ccccc3)CCN2)cc1", "note": "(configuration not stated)", "values": [
      {"measurement": "C20 APD95", "setting": "Canis familiaris [3]", "value": 0.8, "unit": "µM"},
      {"measurement": "No. effective", "setting": "Canis familiaris [4]", "value": 5},
      {"measurement": "TPR", "setting": "Canis familiaris [5]", "value": 22},
      {"measurement": "HR", "setting": "Canis familiaris [6]", "value": 38},
      {"measurement": "MAP", "setting": "Canis familiaris [7]", "value": 5},
      {"measurement": "IC50", "setting": "[1]", "value": 3.4, "unit": "µM"},
      {"measurement": "Cardiac output", "setting": "Canis familiaris [8]", "value": -14},
      {"measurement": "LV", "setting": "Canis familiaris [9]", "value": 3},
      {"measurement": "No. active", "setting": "Canis familiaris [10]", "value": 6}
    ]},
    {"smiles": "CN(c1ccc(C(=O)NCC2CN(c3ccccc3)CCN2)cc1)S(C)(=O)=O", "note": "(configuration not stated)", "values": [
      {"measurement": "IC50", "setting": "[1]", "value": 4.3, "unit": "µM"},
      {"measurement": "C20 APD95", "setting": "Canis familiaris [2]", "value": "inactive"}
    ]}
  ]
}
